From ChEMBL document CHEMBL5036342, “Indomethacin-based PROTACs as pan-coronavirus antiviral agents” (Eur J Med Chem, 2021)
pEC50, pIC50: −log10 of the molar value.

Columns and labels:
Canine coronavirus = assay: Antiviral activity against Canine coronavirus infected in dog A-72 cells assessed as inhibition of viral replication; type: functional, cell-based; details: Alphacoronavirus 1, A-72
SARS-CoV-2 [1] = assay: Antiviral activity against SARS-CoV-2 infected in African green monkey Vero E6 cells assessed as reduction in virus induced cytopathic effect measured after 4 days by MTT assay; type: functional, organism-based; details: Severe acute respiratory syndrome coronavirus 2, Vero C1008, 96 h
Vero C1008 = assay: Cytotoxicity against African green monkey Vero E6 cells assessed as reduction of cell viability measured after 72 hrs by MTT assay; type: cell-based; details: chlorocebus sabaeus, vero c1008, 72 h
Summary of the method: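 Uninfected Vero E6 cells were exposed to compound for 72 h and viability read by MTT. CC50 is the concentration reducing viability by 50%.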

[2] = Cytotoxicity against African green monkey Vero E6 cells infected with SARS-CoV-2 assessed as reduction of cell viability measured after 48 hrs by MTT assay; type: cell-based, Vero C1008; details: chlorocebus sabaeus
SARS-CoV-2 [3] = assay: Antiviral activity against SARS-CoV-2/NL/2020 infected in African green monkey Vero E6 cells assessed as inhibition of plaque formation measured after 3 days by Plaque reduction assay; type: functional, organism-based; details: Severe acute respiratory syndrome coronavirus 2, NL/2020, Vero C1008, 72 h
SARS-CoV = assay: Antiviral activity against SARS-CoV infected in African green monkey Vero E6 cells assessed as inhibition of viral replication; type: functional, organism-based; details: Severe acute respiratory syndrome-related coronavirus, Vero C1008
[4] = Selectivity index, ratio of CC50 for cytotoxicity against African green monkey Vero E6 cells to EC50 for antiviral activity against SARS-COV2/NL/2020 infected in African green monkey Vero E6 cells; type: toxicity, cell-based, Vero C1008; details: read-out: Ratio CC50/EC50
Human coronavirus OC43 = assay: Antiviral activity against Human coronavirus OC43 infected in human MRC5 cells assessed as inhibition of plaque formation measured after 3 days by Plaque reduction assay; type: functional, cell-based; details: Betacoronavirus 1, MRC5, 72 h
Summary of the method: (§1)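 MRC-5 cells were seeded at 6×10^4 per well and infected the next day with 80 PFU per well. After the inoculum was removed, the overlay held graded compound concentrations, 3% FBS and 0.6% methylcellulose. Monolayers were fixed and stained after 3 days, and plaques counted. EC50 is the concentration giving 50% plaque inhibition, with 95% profile-likelihood CI. n = 3 independent experiments in duplicate.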

SARS-CoV-2 [5] = assay: Antiviral activity against SARS-COV2/Padova/2020 infected in African green monkey Vero E6 cells assessed as inhibition of plaque formation measured after 3 days by Plaque reduction assay; type: functional, organism-based; details: Severe acute respiratory syndrome coronavirus 2, Padova/2020, Vero C1008, 72 h
[6] = Selectivity index, ratio of CC50 for cytotoxicity against African green monkey Vero E6 cells to EC50 for antiviral activity against SARS-COV2/Padova/2020 infected in African green monkey Vero E6 cells; type: toxicity, cell-based, Vero C1008; details: read-out: Ratio CC50/EC50
MRC5 = assay: Cytotoxicity against human MRC5 cells assessed as reduction in cell viability measured after 72 hrs by MTT assay; type: cell-based; details: mrc5, 72 h
Summary of the method: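 MRC-5 cells were exposed to compound for 72 h and viability read by MTT. CC50 is the concentration reducing viability by 50%.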

Human coronavirus 229E = assay: Antiviral activity against Human coronavirus 229E infected in human MRC5 cells assessed as inhibition of plaque formation measured after 3 days by Plaque reduction assay; type: functional, organism-based; details: MRC5, 72 h; summary of the method: as §1

Structure (SMILES)	pIC50 (Canine coronavirus)	LC50 (Canine coronavirus; read-out: LD50 (the source's name)) [µM]	pEC50 (SARS-CoV-2 [1])	CC50 (Vero C1008) [µM]	CC50 at 48 h [2] [µM]	pEC50 (SARS-CoV-2 [3])	pIC50 (SARS-CoV)	selectivity ratio [4]	pEC50 (Human coronavirus OC43)	pEC50 (SARS-CoV-2 [5])	selectivity ratio [6]	CC50 (MRC5) [µM]	pEC50 (Human coronavirus 229E)
COc1ccc2c(c1)c(CC(=O)O)c(C)n2C(=O)c1ccc(Cl)cc1 [INDOMETHACIN]	5.30	550	< 3.40	> 500	> 100	4.02	4.30	> 5					
COc1ccc2c(c1)c(CC(=O)NCCN1CCN(C(=O)CCC(=O)N[C@H](C(=O)N3C[C@H](O)C[C@H]3C(=O)N[C@@H](C)c3ccc(-c4scnc4C)cc3)C(C)(C)C)CC1)c(C)n2C(=O)c1ccc(Cl)cc1				> 250		4.67		> 12	5.60	4.53	> 8	238	5.49
COc1ccc2c(c1)c(CC(=O)NCCOCCOCC(=O)N[C@H](C(=O)N1C[C@H](O)C[C@H]1C(=O)N[C@@H](C)c1ccc(-c3scnc3C)cc1)C(C)(C)C)c(C)n2C(=O)c1ccc(Cl)cc1				> 200		< 4.30		> 4		< 4.30	> 4		
COc1ccc2c(c1)c(CC(=O)NCCCCCCC(=O)N[C@H](C(=O)N1C[C@H](O)C[C@H]1C(=O)N[C@@H](C)c1ccc(-c3scnc3C)cc1)C(C)(C)C)c(C)n2C(=O)c1ccc(Cl)cc1				> 200		4.74		> 11	5.33	4.60	> 8	> 250	4.44
COc1ccc2c(c1)c(CC(=O)NCCCCC(=O)N[C@H](C(=O)N1C[C@H](O)C[C@H]1C(=O)N[C@@H](C)c1ccc(-c3scnc3C)cc1)C(C)(C)C)c(C)n2C(=O)c1ccc(Cl)cc1				> 200		< 4.30		> 4		< 4.30	> 4		
CCC(CC)COC(=O)[C@H](C)N[P@](=O)(OC[C@H]1O[C@@](C#N)(c2ccc3c(N)ncnn23)[C@H](O)[C@@H]1O)Oc1ccccc1 [REMDESIVIR]				373		6.82		2490		6.60	1490		
